Results: ChEMBL document CHEMBL1157181, “Novel antioxidant agents deriving from molecular combination of Vitamin C and NO-donor moieties” (Bioorg Med Chem, 2008)
The source made the active and inactive calls. The rule behind the calls is not given here.

Experiments:
[1] = system: Hepatocyte; experiment: Antioxidant activity Wistar rat hepatocyte membrane assessed as Fe(3+)-ADP/NADPH-induced lipid peroxidation at 1 mM by TBA assay; format: functional, cell-based
In short: (§1)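 Microsomes from male Wistar rat liver (180–200 g) in Tris-HCl/KCl pH 7.4 (2 mg protein/mL) with ADP 1 mM and FeCl3 50 μM, plus compound in DMSO (≤5%). Peroxidation started with NADPH 0.4 mM at 37 °C and sampled to 30 min. TBARS read at 543 nm against an MDA standard. Inhibition is taken from the 30-min plateau, with IC50 by nonlinear regression.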

[2] = Dissociation constant, pKa of the compound; format: physicochemical
In short: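 Potentiometric titration, at least four runs per compound, of about 1 mM aqueous solutions with ionic strength 0.15 M (KCl). Solutions acidified to pH 1.8 with 0.5 N HCl, then titrated with standardised 0.5 N KOH to pH 10.5, under argon at 25.0 ± 0.1 °C. For poorly soluble compounds, at least five titrations in 15-50 wt% methanol, extrapolated to zero cosolvent (Yasuda-Shedlovsky).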

[3] = Distribution coefficient, log D at pH 1.0 after 4 hrs by shake flask method; format: physicochemical; conditions: octanol/water
In short: (§2)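 Shake-flask n-octanol/buffer partition at room temperature, pH 1.0 (HCl) or pH 7.4 (phosphate), ionic strength 0.15 M KCl. Phases are presaturated by shaking for 4 h. Solute is about 0.1 mM in the aqueous phase, shaken about 20 min and centrifuged. Aqueous concentration is read by UV at λmax, with at least seven log D values per compound.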

[4] = Distribution coefficient, log D at pH 7.4 after 4 hrs; format: physicochemical; conditions: octanol/water; in short: as §2
[5] = system: Hepatocyte; experiment: Antioxidant activity Wistar rat hepatocyte membrane assessed as Fe(3+)-ADP/NADPH-induced lipid peroxidation by TBA assay; format: functional, cell-based; in short: as §1
[6] = system: Aorta; experiment: Vasorelaxation activity in Wistar rat thoracic aorta assessed as inhibition of L-phenylephrine-induced contraction; format: functional, tissue-based
In short: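 Endothelium-denuded thoracic aorta strips from male Wistar rats (180–200 g) equilibrated 120 min and contracted with 1 μM L-phenylephrine. At plateau, cumulative concentrations of the test agent are added. EC50 is given ± SEM (μM).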

[7] = system: Aorta; experiment: Vasorelaxation activity in Wistar rat thoracic aorta assessed as inhibition of L-phenylephrine-induced contraction in presence of 1 uM 1H-[1,2,4]oxadiazolo[4,3-a]quinoxalin-1-one; format: functional, tissue-based
In short: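 Denuded Wistar rat aortic strips with 1 μM ODQ added to the bath 5 min before contraction with 1 μM L-phenylephrine. Cumulative relaxant concentrations are added at plateau, and EC50 is given ± SEM (μM).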

[8] = Distribution coefficient, log D at pH 7.4 after 4 hrs by shake flask method; format: physicochemical; conditions: octanol/water; in short: as §2
[9] = system: Hepatocyte; experiment: Antioxidant activity Wistar rat hepatocyte membrane assessed as Fe(3+)-ADP/NADPH-induced lipid peroxidation at 50 uM by TBA assay; format: functional; in short: as §1

pKa [2] | logD at 4 h [3] | logD at 4 h [4] | EC50 [6] [µM] | EC50 [7] [µM] | logD at 4 h [8] | SMILES | Activity [1] | IC50 [5] [µM] | Activity [9] [%]
3.19 | -0.26 | < -2 | – | – | – | O=C1OC(C(O)CO)C(O)=C1OCCCO[N+](=O)[O-] (configuration not stated) | inactive | – | –
7.6 | 0.86 | – | 2.1 | > 100 | 0.76 | O=C1OC(C(O)CO)C(OCCCCCCO[N+](=O)[O-])=C1O (configuration not stated) | – | 80 | –
7.6 | 1.53 | – | 3.8 | 80.9 | 1.13 | O=C1OC(C(O)CO)C(OCCCOc2no[n+]([O-])c2-c2ccccc2)=C1O (configuration not stated) | – | 17 | –
3.44 | 1.71 | – | 32 | > 100 | -1.35 | O=C1OC(C(O)CO)C(O)=C1OCCCOc1no[n+]([O-])c1-c1ccccc1 (configuration not stated) | – | 392 | –
– | -1.65 | – | – | – | – | O=C1O[C@H]([C@@H](O)CO)C(O)=C1O [ASCORBIC ACID] | – | – | 77
7.54 | -1.41 | – | – | – | -1.61 | COC1=C(O)C(=O)O[C@@H]1[C@@H](O)CO | – | > 1000 | –
7.07 | -0.99 | – | 6 | > 100 | -1.44 | NC(=O)c1c(COC2=C(O)C(=O)OC2C(O)CO)no[n+]1[O-] (configuration not stated) | – | > 1000 | –
7.55 | -0.48 | – | 55 | > 100 | -0.55 | O=C1OC(C(O)CO)C(OCCCO[N+](=O)[O-])=C1O (configuration not stated) | – | 454 | –
3.56 | 0.84 | – | 7.1 | > 100 | -1.93 | O=C1OC(C(O)CO)C(O)=C1OCCCCCCO[N+](=O)[O-] (configuration not stated) | – | > 1000 | –
7.64 | 0.78 | – | 0.72 | > 100 | 0.66 | O=C1OC(C(O)CO)C(OCCCCC(CO[N+](=O)[O-])O[N+](=O)[O-])=C1O (configuration not stated) | – | 28 | –
7.62 | 1.18 | – | 0.034 | 7 | 0.98 | O=C1OC(C(O)CO)C(OCCCOc2no[n+]([O-])c2S(=O)(=O)c2ccccc2)=C1O (configuration not stated) | – | 80 | –
3.23 | -1.44 | < -2 | – | – | – | COC1=C(O)[C@@H]([C@@H](O)CO)OC1=O | inactive | – | –
